Bioassay records (PubChem BioAssay)
NF-kB neuron act: activators of NF-kB expression in neurons, primary screen, cell-based, HTS; AID 1239, 2008; human neuronal cells, NF-kB reporter expression; stronger effect = higher value; 1.6% of 190,000 active; fold change at 12.5 µM; in the data active = fold change above about 3.3
Wee1 degr inh: Wee1 degradation inhibitors, primary screen, cell-based, HeLa, Wee1K328M-luciferase, luminescence | Wee1-like protein kinase (Homo sapiens), P30291 | HeLa Luc-Wee1K328M stability; 100% = proteasome inhibitor MG132 effect | 1.2% of 220,000 active | reporter increase, % at 5 µM;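 active = activation above the mean of all tested compounds plus 3 SD, set per screening run, cut at about 8.8% in these data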;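 also: cells exposed to compound for 20 h before luminescence read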
STAT1 activator: STAT1 signaling activators, primary screen, cell-based, HTS, luciferase reporter; 2.6% of 200,000 active; activation (% of control), % at 5.5 µM; AID 932, 2007; NIH 3T3 STAT1-luciferase reporter, IFN-gamma, luminescence; 100% = IFN-gamma alone, no compound;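 active = activation above the screen-wide mean activation plus 3 SD, cut at about 130% in these data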
MDM2 E3 inh: MDM2-luciferase reporter signal enhancers, primary screen, MDM2 E3 ligase inhibitor project, cell-based, luminescence, 1536-well; E3 ubiquitin-protein ligase Mdm2 (Homo sapiens), Q00987; cell-based MDM2 ubiquitination luciferase reporter, 2 h; 0 = plate control, 100 = twice control, blank-subtracted; signal enhancement, % at 5 µM; 0.11% of 210,000 active; AID 1230, 2008;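 active = signal enhancement of 30% or more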;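 also: luminescence tracks abundance of the self-degrading MDM2-luciferase fusion protein; higher signal means inhibition of MDM2 E3 ligase activity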
Target sequence (Q00987 whole entry, looked up, the tested form may be a part): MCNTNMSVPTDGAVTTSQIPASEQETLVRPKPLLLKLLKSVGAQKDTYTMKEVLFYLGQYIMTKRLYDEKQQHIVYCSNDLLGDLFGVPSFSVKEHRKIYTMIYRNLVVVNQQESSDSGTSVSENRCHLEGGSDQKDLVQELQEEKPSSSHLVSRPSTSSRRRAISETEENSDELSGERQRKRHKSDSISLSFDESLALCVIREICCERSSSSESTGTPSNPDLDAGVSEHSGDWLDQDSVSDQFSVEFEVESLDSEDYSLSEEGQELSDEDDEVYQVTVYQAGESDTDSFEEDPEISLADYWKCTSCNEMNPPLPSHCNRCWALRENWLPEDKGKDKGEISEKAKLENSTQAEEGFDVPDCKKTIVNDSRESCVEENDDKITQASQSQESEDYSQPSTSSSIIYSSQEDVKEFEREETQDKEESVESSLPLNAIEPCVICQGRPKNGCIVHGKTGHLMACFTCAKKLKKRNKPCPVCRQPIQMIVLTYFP
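System: stable MDM2–luciferase fusion reporter cells / Input: 2000 cells seeded into each well / Schedule: 4 h settle plus 2 h compound, 37 °C / Compound: single-point 5 µM / Buffer or medium: cells held in DMEM / Benchmarks: control and blank well means / Evaluation: percent signal gain over controls, blank-subtracted / Measured by: luciferase luminescence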
APP 5'UTR act: activators of APP 5'UTR luciferase reporter, primary screen, SH-SY5Y cells; SH-SY5Y APP 5'UTR luciferase reporter, luminescence; zero percent = DMSO vehicle wells; activation, % at 2 µM; 1% of 190,000 active;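 active = activation above a set limit, based on mean plus 3 SD of controls, cut at about 140% in these data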
p97 ATPase inh: inhibitors of human p97 ATPase, primary screen, biochemical | Transitional endoplasmic reticulum ATPase (Homo sapiens), P55072 | recombinant p97 ATPase, Kinase-Glo ATP luminescence, 3 h | inhibition, % at 8 µM | 0.42% of 220,000 active | AID 1481, 2009; in the data active = inhibition above about 15%
Numbers stand for hits; i = inactive; nt = not tested or not shown. This is a sample that favours compounds with a hit; in the whole collection about 4.6% have one here.

SMILES | NF-kB neuron act | Wee1 degr inh | STAT1 activator | MDM2 E3 inh | APP 5'UTR act | p97 ATPase inh
CCOc1ccc(NC(=S)NCc2nc3ccccc3[nH]2)cc1 | i | i | i | i | i | i
CCOC(=O)c1c(C)[nH]c2cc(Br)c(O)cc12 | 3.4 | i | i | i | i | i
Cc1cccc(Cc2nnc(CCC(=O)N3CCCCC3c3nccs3)o2)c1 (centres undefined) | i | i | i | i | i | i
O=C(Nc1ccc(Cl)cn1)c1ccccc1F | i | i | 132.8 | i | 182.9 | i
Cc1ccc(NCC(=O)c2ccc([N+](=O)[O-])cc2)cc1 | i | 9.4 | i | i | i | i
Cc1ccc(S(=O)(=O)NN2C(=O)c3ccccc3NC2c2ccccn2)cc1 (centres undefined) | i | i | i | i | i | i
COc1ccc(-c2noc(-c3ccc(Br)o3)n2)cc1 | nt | i | nt | i | nt | i
C=C(C)CC(Nc1ccc(OC)cc1)c1ccco1 (centres undefined) | i | i | i | i | i | i
CCc1ccc(NC(=O)c2onc(C)c2Cl)cc1 | 6 | i | 143 | i | 135 | i
CC(C)c1ccccc1NC(=O)COC(=O)c1ccc(Cl)c(S(=O)(=O)N2CCCCCC2)c1 | i | i | i | i | i | i
CC1(C)O[C@@H]2C[C@H]3[C@@H]4C[C@H](F)C5=CC(=O)CC[C@]5(C)[C@H]4[C@@H](O)C[C@]3(C)[C@]2(C(=O)CO)O1 | i | i | 135 | nt | i | i
O=C(Nc1ccc2c(c1)OCCO2)c1ccc(Br)o1 | 4.87 | 9.4 | i | i | 136.0 | i
COc1ccc2cc(C(=O)C3CCCN(C(=O)Cc4c(C)noc4C)C3)ccc2c1 (centres undefined) | i | i | i | i | i | i
Cc1ccc(NC(=O)N2CCc3ccccc32)cc1 | 8.1 | i | i | i | 170 | i
CCCc1cc2c(-c3ccccc3)cc(=O)oc2cc1OCc1ccc(C(=O)O)o1 | i | i | i | i | i | i
COC(=O)c1ccc(NC(=S)NNC(=O)CC(C)C)cc1 | i | 10 | i | i | i | i
Cc1ccc(C(=O)Nc2cc(Cl)ccc2OC(=O)c2ccc(C)cc2)cc1 | 4.12 | i | i | i | i | i
COCc1cc(C)nc2sc(C(=O)Nc3nccs3)c(N)c12 | i | i | 132.1 | i | i | i
Cc1cc(C)c2cccc(N)c2n1 | i | i | i | i | i | i
Cc1c(N=NC2=C(O)CC(C)(C)CC2=O)c(=O)n(-c2ccccc2)n1C | i | i | i | i | i | i
O=C(c1ccc(Br)cc1)N(c1ccccn1)C1CCCCC1 | nt | i | nt | nt | nt | i
CCCCNc1ncnc2c1cnn2-c1ccc(C)cc1C | i | i | i | i | i | i
Cc1nc2cc(NC(=O)Nc3ccccc3Cl)ccc2n1C | 3.9 | i | i | i | 193 | i
COC(=O)c1ccc(N=CC2=C(O)CC(c3ccccc3)CC2=O)cc1 (centres undefined) | nt | i | nt | i | nt | i
O=C(CSc1cccc[n+]1[O-])c1cc(Cl)ccc1Cl | 7 | i | i | i | i | i
SMILES | NF-kB neuron act | Wee1 degr inh | STAT1 activator | MDM2 E3 inh | APP 5'UTR act | p97 ATPase inh
Cc1nc2cc(NCc3nc4ccccc4n3Cc3ccccc3)ccc2n1C | i | i | 135.1 | i | i | i
COc1ccccc1NCC(=O)n1nc(C)cc1C | i | i | i | i | i | i
CCc1ccc(NC(=O)c2ccccc2NC(=O)C2CCCO2)cc1 (centres undefined) | i | i | i | i | i | i
Cc1c(C2C(C#N)=C(N)N(c3cccc([N+](=O)[O-])c3)C3=C2C(=O)CCC3)cnn1C (centres undefined) | i | i | i | i | i | i
O=C(NCc1ccccc1)c1cccc(COc2ccc3c(c2)CCC3)c1 | i | i | i | i | i | i
Clc1ccc(SCc2cn3ccsc3n2)cc1 | i | i | 134.4 | i | i | i
O=C(O)c1ccc(NC(=S)NC2CCCCC2)cc1 | i | 9.6 | i | i | nt | i
COc1cc(-c2cc(=O)c3ccccc3o2)ccc1O | i | i | 134 | i | i | i
COc1ccc(CC2(CO)CCN(C(C)COc3ccccc3)CC2)cc1 (centres undefined) | i | i | i | i | i | i
CCN(CC)S(=O)(=O)c1cc(NC(=O)C(C)Nc2ccccc2N2CCOCC2)ccc1C (centres undefined) | i | 9.8 | i | i | i | i
CN(CC(=O)NCCc1ccccc1)S(=O)(=O)c1ccccc1 | i | i | i | i | i | i
COc1ccc(C(C)(C)C)cc1NC(=O)Cn1cnnn1 | i | i | i | i | i | i
O=C(CN1CCN(c2ccc(Cl)cc2[N+](=O)[O-])CC1)N1CCOCC1 | nt | i | nt | i | nt | i
CNCCCOc1ccc2c(c1)CCC2 | i | i | i | i | i | i
CC(C)(C)c1ccc(OCc2ccc(C(=O)N/N=C/c3ccc([N+](=O)[O-])cc3)o2)cc1 | i | i | 131.4 | i | i | i
Cc1cc(C)cc(N(CC(=O)NCCSc2ccccn2)S(=O)(=O)c2ccccc2)c1 | i | i | i | i | i | i
Cc1cc(S(=O)(=O)NCC(C)C)ccc1OCC(=O)NCc1ccco1 | i | i | i | i | i | i
Cc1nc(N2CCCCC2)nc(N2CCCCC2)c1C=O | i | i | i | i | i | i
COc1ccccc1N1CCN(C(=O)CN(C)S(=O)(=O)c2ccc3c(c2)c(=O)n(C)c(=O)n3C)CC1 | i | i | i | i | i | i
CSc1ccc(-c2ccco2)nn1 | i | i | 129 | i | i | i
Clc1ccc(-n2ncc3c(NCc4ccccn4)ncnc32)cc1 | i | i | 149.6 | i | i | i
CC1CCCCC1NC(=O)CN(C)S(=O)(=O)c1cccc2cccnc12 (centres undefined) | nt | i | nt | i | nt | i
CSc1ccccc1NC(=O)c1cc(-c2cccs2)on1 | i | 9.4 | i | i | i | i
Cc1ccc(-c2c(C)sc3ncn(CC(=O)N4CCOCC4)c(=O)c23)cc1C | nt | i | nt | nt | nt | i
COc1ccc(NC(=O)c2cccc(OS(=O)(=O)N(C)C)c2)cc1 | 4.75 | i | i | i | 156.6 | i
SMILES | NF-kB neuron act | Wee1 degr inh | STAT1 activator | MDM2 E3 inh | APP 5'UTR act | p97 ATPase inh
CCCCC(CCC(=O)Nc1cc([N+](=O)[O-])ccc1O)C(=O)O (centres undefined) | nt | i | i | nt | i | i
Brc1ccc(-c2nnc(-c3cccc(Br)c3)o2)cc1 | i | 10 | i | i | i | i
CCOC(=O)c1c(C)[nH]c(N=Nc2ccccc2)c1C | 3.5 | i | i | nt | i | i
O=C(/C=C/c1ccc([N+](=O)[O-])cc1)NCCc1ccc(F)cc1 | i | i | i | i | i | i
CCOC(=O)/C(C#N)=C/Nc1ccccc1OC | i | i | 145.1 | i | i | i
O=C1CC(c2ccccc2F)C2=C(COC2=O)N1 (centres undefined) | i | i | i | i | i | i
O=C(NC1CCCCCCC1)NC1CCCCC1 | i | i | 132 | i | i | i
Cc1ccc(NC(=O)c2ccc([N+](=O)[O-])cc2Cl)nc1 | i | i | 136 | i | i | i
Cc1nc(NC(=O)c2cc3c(s2)CCCCC3)sc1C(=O)N(C)C | i | i | 132 | i | i | i
